ChEMBL document CHEMBL1144240, “Binding is not enough: flexibility is needed for photocrosslinking of Lck kinase by benzophenone photoligands” (Bioorg Med Chem, 2008)
Calls of active or inactive are those of the source. No cut-off for these calls is given here.

Assays:
[1] = molecular target: T1, Tyrosine-protein kinase Lck (Homo sapiens, UniProt P06239); test: Inhibition of Lck by luciferase based assay
How it was run: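 Lck (prediluted to 46 ng/µl) was mixed with Src substrate peptide (0.25 mM stock) in 50 mM HEPES pH 7.3, 2.5 mM DTT, 0.01% Triton X-100 and 10 mM MgCl2, plus ligand at various concentrations. Reaction was started with 100 µM ATP stock and run 1 h at room temperature. Residual ATP was read by Kinase-Glo Plus luminescence after 10 min. IC50 with 95% CI from sigmoidal fit, n = 2 or 3.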

[2] = Chemical stability after 30 mins of UV irradiation by RP-HPLC; format: physicochemical; details: read-out: Stability
How it was run: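 Free ligands in buffer solution were irradiated under a UV-A lamp (λmax 350 nm). Aliquots were taken at 0, 10 and 30 min, and intact ligand was quantified by HPLC with UV detection at 280 nm.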

[3] = molecular target: T1, Tyrosine-protein kinase Lck; test: Binding affinity to Lck assessed as photolabeling efficiency by Western blot analysis
How it was run: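 Lck was photocrosslinked with each ligand at 0, 3, 9, 18, 36, 90 and 180 µM. Labeled-band intensities were plotted against probe concentration. EC50 (ligand concentration giving 50% of maximal labeling) and its 95% CI were obtained by sigmoidal dose-response fitting of triplicate trials (n = 3).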
Target sequence in this assay (P06239 whole entry): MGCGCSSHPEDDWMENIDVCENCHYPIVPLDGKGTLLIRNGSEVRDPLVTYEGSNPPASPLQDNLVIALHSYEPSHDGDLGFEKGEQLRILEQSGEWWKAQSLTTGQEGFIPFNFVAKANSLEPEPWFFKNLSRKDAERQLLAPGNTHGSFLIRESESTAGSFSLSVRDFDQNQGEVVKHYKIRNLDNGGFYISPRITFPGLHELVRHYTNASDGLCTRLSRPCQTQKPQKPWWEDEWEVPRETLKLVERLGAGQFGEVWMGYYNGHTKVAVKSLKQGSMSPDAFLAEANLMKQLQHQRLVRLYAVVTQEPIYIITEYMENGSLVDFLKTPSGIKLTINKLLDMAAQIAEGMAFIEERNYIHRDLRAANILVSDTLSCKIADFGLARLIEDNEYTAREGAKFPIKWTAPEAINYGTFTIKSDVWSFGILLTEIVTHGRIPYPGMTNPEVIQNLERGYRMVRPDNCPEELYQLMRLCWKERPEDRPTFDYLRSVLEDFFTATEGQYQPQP

[4] = molecular target: T1, Tyrosine-protein kinase Lck; test: Binding affinity to Lck assessed as photolabeling efficiency in presence of ATP-competitive Lck inhibitor by Western blot
Target sequence in this assay (P06239 2-509 limits assumed): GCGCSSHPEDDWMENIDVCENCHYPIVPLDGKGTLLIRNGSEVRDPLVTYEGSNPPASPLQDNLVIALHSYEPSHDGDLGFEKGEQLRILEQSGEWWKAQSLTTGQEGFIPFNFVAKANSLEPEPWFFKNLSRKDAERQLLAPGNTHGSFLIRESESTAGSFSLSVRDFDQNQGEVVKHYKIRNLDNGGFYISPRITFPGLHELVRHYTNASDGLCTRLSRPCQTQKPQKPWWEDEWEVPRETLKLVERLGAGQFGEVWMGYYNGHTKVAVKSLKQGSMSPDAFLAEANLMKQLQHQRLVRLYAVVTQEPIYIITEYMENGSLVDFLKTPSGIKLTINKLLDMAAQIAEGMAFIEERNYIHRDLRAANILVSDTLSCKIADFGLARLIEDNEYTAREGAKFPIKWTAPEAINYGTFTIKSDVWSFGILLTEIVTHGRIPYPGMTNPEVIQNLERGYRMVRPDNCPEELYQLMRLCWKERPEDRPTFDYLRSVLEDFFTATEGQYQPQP

SMILES | Activity [1] | remaining at 0.5 h [2] [%] | EC50 [3] [µM] | Activity [4] | IC50 [1] [µM]
Nc1ncnc2c1ncn2CC(=O)N(CCNC(=O)[C@H]1CCCCN1C(=O)[C@H](Cc1ccc(C(=O)c2ccccc2)cc1)NC(=O)CCCNC(=O)CCCC[C@@H]1SC[C@@H]2NC(=O)N[C@@H]21)CC(=O)NCC(=O)O | inactive | 70 | > 150 |  | 
Nc1ncnc2c1ncn2CC(=O)N(CCNC(=O)[C@@H](CO)NC(=O)[C@H](Cc1ccc(C(=O)c2ccccc2)cc1)NC(=O)CCCNC(=O)CCCC[C@@H]1SC[C@@H]2NC(=O)N[C@@H]21)CC(=O)NCC(=O)O |  | 70 | 23.3 | inactive | 50
Nc1ncnc2c1ncn2CC(=O)N(CCNC(=O)CNC(=O)[C@H](Cc1ccc(C(=O)c2ccccc2)cc1)NC(=O)CCCNC(=O)CCCC[C@@H]1SC[C@@H]2NC(=O)N[C@@H]21)CC(=O)NCC(=O)O | inactive | 70 | 14.4 | inactive | 
Nc1ncnc2c1ncn2CC(=O)N(CCNC(=O)[C@@H](CCC(=O)O)NC(=O)[C@H](Cc1ccc(C(=O)c2ccccc2)cc1)NC(=O)CCCNC(=O)CCCC[C@@H]1SC[C@@H]2NC(=O)N[C@@H]21)CC(=O)NCC(=O)O | inactive | 70 | 18.4 | inactive | 
Nc1ncnc2c1ncn2CC(=O)N(CCNC(=O)CCCNC(=O)[C@H](Cc1ccc(C(=O)c2ccccc2)cc1)NC(=O)CCCNC(=O)CCCC[C@@H]1SC[C@@H]2NC(=O)N[C@@H]21)CC(=O)NCC(=O)O | inactive | 70 | 4.4 | inactive | 
Nc1ncnc2c1ncn2CC(=O)N(CCNC(=O)[C@H]1CCCN1C(=O)[C@H](Cc1ccc(C(=O)c2ccccc2)cc1)NC(=O)CCCNC(=O)CCCC[C@@H]1SC[C@@H]2NC(=O)N[C@@H]21)CC(=O)NCC(=O)O |  | 70 | > 150 |  | 50
